UHRF1 binding: human UHRF1 methylated DNA binding inhibitors; Q96T88; UHRF1 binding to methylated oligo, TR-FRET; inhibition, % at 4.4 µM; 370,000 tested, 0.75% active; AID 687016; in the data active means inhibition above about 21%;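 further: UHRF1 SRA domain binding a hemimethylated CpG hairpin DNA probe; 0% = median of test compound wells and 100% = reference inhibitor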
Target sequence (Q96T88 whole entry, looked up, the tested form may be a part): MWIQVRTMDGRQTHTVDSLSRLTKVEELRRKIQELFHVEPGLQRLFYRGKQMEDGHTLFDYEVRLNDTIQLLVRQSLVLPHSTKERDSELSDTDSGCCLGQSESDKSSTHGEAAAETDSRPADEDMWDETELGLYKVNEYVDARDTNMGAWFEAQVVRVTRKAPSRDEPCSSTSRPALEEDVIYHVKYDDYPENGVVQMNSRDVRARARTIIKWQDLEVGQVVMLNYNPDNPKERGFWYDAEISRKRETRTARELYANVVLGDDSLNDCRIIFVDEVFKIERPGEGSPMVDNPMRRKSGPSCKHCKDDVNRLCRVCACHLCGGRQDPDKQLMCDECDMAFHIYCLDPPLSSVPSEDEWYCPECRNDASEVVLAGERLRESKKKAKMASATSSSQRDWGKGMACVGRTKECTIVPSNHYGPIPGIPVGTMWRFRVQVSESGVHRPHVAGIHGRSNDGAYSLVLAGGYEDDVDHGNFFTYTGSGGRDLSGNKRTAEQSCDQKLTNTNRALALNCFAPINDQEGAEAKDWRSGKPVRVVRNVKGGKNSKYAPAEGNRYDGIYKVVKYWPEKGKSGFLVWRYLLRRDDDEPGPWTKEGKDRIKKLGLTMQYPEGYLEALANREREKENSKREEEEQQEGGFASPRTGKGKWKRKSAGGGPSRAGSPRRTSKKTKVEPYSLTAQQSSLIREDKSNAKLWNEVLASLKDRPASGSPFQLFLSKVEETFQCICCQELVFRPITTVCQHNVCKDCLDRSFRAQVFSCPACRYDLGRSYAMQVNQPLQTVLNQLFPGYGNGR
Rin1 Abl inh: blocks binding of human Rin1 to Abl; AID 588664; P00519+Q13671; TR-FRET Rin1/Abl binding, biochemical; 360,000 tested, 0.4% active; inhibition, % at 7.35 µM; in the data active means inhibition above about 5%, passing the limit was not always enough
Arr AP2 block: human beta-arrestin and AP2 interaction inhibition. 340,000 tested, 0.31% active. inhibition, % at 10 µM. AID 504490. FITC-arrestin peptide / GST-AP2 beads, flow cytometry; AP2 beta2 appendage carries R879A mutation;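 active means inhibition above a set limit, near 3 SD of compounds lacking own fluorescence, cut at about 54% in these data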;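 further: plate controls were DMSO wells for no effect and 5 µM unlabelled arrestin peptide for full effect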
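Measured by: flow cytometry, FL1 (488/535 nm); Material: AP2 appendage R879A on GSH beads; Evaluation: percent response; Timing: pre-incubation 12 min, peptide binding 1 h, room temperature; Also added: 50 nM FITC-arrestin peptide; Medium: PBS with 0.05% Tween 20 and 0.1% BSA.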
MBD2 DNA inh: MBD2-methylated oligo binding inhibition. Q9UBB5. TR-FRET, MBD2 binding to methylated oligonucleotide. inhibition, % at 4.4 µM. 370,000 tested, 0.31% active. AID 686964; in the data active means inhibition above about 13%
ABHD5 PLIN5 PPI: inhibitors of human ABHD5-perilipin-5 interaction | Q00G26+Q8WTS1 | Split G. princeps luciferase complementation, luminescence, 4 h | inhibition, % at 4 µM | 360,000 tested, 0.78% active;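 active means inhibition above the mean inhibition across every tested compound plus 3 SD, cut at about 22% in these data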;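 further: 0% = DMSO only wells and the 100% control is not disclosed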
Beta2AR agonist: activates human beta-2 adrenergic receptor causing internalization. Am2.2-beta2AR cells, FAP receptor internalization, flow cytometry. response, % (concentration not given with the values). 340,000 tested, 0.43% active;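 active means response above a set limit, near 3 SD of response in nonfluorescent compounds, cut at about 42% in these data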
ABHD5-PLIN5 conf: confirmation of human ABHD5-PLIN5 interaction inhibitors | AID 651612 | 2,200 tested, 67% active | inhibition, % at 4 µM | shares compounds with ABHD5 PLIN5 PPI | biochemical ABHD5-PLIN5 interaction, luminescence; in the data active means inhibition above about 23%;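 further: 0% = DMSO vehicle wells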
HNF4 counter: counter-screen for ABHD5-PLIN5 inhibitors: HNF4 split-luciferase; shares compounds with ABHD5 PLIN5 PPI; HNF4 dimerization, luminescence, biochemical; inhibition, % at 4 µM; 2,200 tested, 77% active; AID 651674;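 active means mean inhibition across replicate wells exceeding the computed hit threshold, cut at about 13% in these data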;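 further: light from luciferase halves that rejoin when HNF4 fusion proteins dimerize; 0% = DMSO only wells and the 100% control is not given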
* = called active by the depositor; . = not tested or not shown. Only some compounds are listed: those with a hit (about 2.5% of all), similar ones and a draw of the others.

SMILES	UHRF1 binding	Rin1 Abl inh	Arr AP2 block	MBD2 DNA inh	ABHD5 PLIN5 PPI	Beta2AR agonist	ABHD5-PLIN5 conf	HNF4 counter
CCN(CC)CCN(CC(=O)Nc1c(C)cc(C)cc1C)C(=O)c1ccccc1	-2.0	-2.7	10.6	-6.7	24.4*	2.8	33.2*	-6.4
COC(=O)[C@H](CC(C)C)N(CCCc1cn(Cc2ccc(C)cc2)nn1)S(=O)(=O)c1ccc(F)cc1Br	7.0	.	.	-3.5	.	.	.	.
CCCN(CC1CC1)C(=S)NC(=O)c1ccccc1C	2.7	2.0	.	-2.5	0.8	.	.	.
C=CC(=O)N1C/C(=C/c2ccccc2)C(=O)/C(=C\c2ccccc2)C1	1.2	5.9	7.9	0.6	101.0*	29.0	103.2*	107.3*
O=C(Nc1cccc(F)c1)/C(=C\c1ccco1)NC(=O)c1ccco1	-1.1	2.6	-7.7	-4.4	27.2*	5.1	3.4	0.3
COc1ccccc1N1CCN(C(=O)c2oc3ccc(F)cc3c2C)CC1	1.3	1.2	11.0	4.3	2.2	0.7	.	.
Cc1cc(NC(=O)c2cc(-c3ccncc3)nc3ccccc23)ccc1Br	-0.4	0.0	-0.6	4.4	-0.8	17.8	.	.
CCOc1cc(/C=C2/COc3ccccc3C2=O)ccc1OCC(=O)N(C)C	0.5	-2.3	46.0	-5.1	24.9*	12.7	71.4*	66.8*
CC(C(=O)NC(=O)NCc1ccccc1)N1C(=O)c2ccccc2C1=O (stereo not drawn)	1.6	-1.4	23.4	-2.3	-0.1	-7.2	.	.
CN(C)CCNC(=O)c1ccccc1	-0.2	-2.5	17.5	1.7	-3.2	-3.8	.	.
Cn1cc(C(=O)N/N=C/C(Br)=C/c2ccccc2)ccc1=O	-3.6	-2.5	-3.2	-0.5	27.3*	-39.7	8.0	75.2*
COc1cc2ccnc(C=O)c2cc1OC	.	-4.3	.	.	-0.8	.	.	.
C#CCN(C[C@@H]1[C@@H](OC(=O)NCc2ccco2)[C@@H](OC(=O)NCc2ccco2)Cn2c(=O)n(CCCCCC)c(=O)n21)S(=O)(=O)c1ccc(C)cc1	3.4	-2.7	.	10.1	0.4	.	.	.
O=C(COc1ccc2ccc(=O)oc2c1)NCCN1CCOCC1	2.2	-5.5	.	2.1	7.7	.	.	.
O=C(/C=C/c1ccccc1Cl)c1cccnc1	-0.7	-5.3	-0.9	-2.8	71.3*	3.1	99.8*	102.2*
O=C(/C=C/c1ccc(OCc2ccccc2)c(OCc2ccccc2)c1)c1cccnc1	0.5	-0.3	34.3	-4.8	26.1*	4.0	87.1*	77.8*
CN(C)CCNC(=O)C1CCCNC1=O (stereo not drawn)	-0.9	-2.8	6.0	6.1	-4.3	1.0	.	.
Cc1ccc(C2=CCN(C)C(=O)N2c2ccc([N+](=O)[O-])cc2)cc1	-0.9	.	.	-0.3	.	.	.	.
O=C(NCc1ccco1)c1cnn2c(C(F)(F)F)cc(-c3cccs3)nc12	-3.2	-3.7	19.5	-4.8	24.0*	-17.8	24.7*	46.7*
COc1cc(N2C(=O)C=CC2=O)ccc1N1C(=O)C=CC1=O	-0.9	-0.3	7.0	4.0	51.9*	7.7	75.5*	111.1*
COc1ccc(NC(=O)C(c2ccc(OC)cc2)n2c(=O)c(-c3ccco3)nc3ccccc32)cc1 (stereo not drawn)	-4.2	.	.	1.9	42.1*	.	38.5*	5.5
O=C(O)c1cccc(S(=O)(=O)Nc2ccc3oc(=O)sc3c2)c1	2.7	-1.7	0.3	-0.4	62.9*	5.8	-39.9	41.7*
COc1ccc(/C=C/C(=O)c2ccc(C(=O)/C=C/c3ccc(OC)c(OC)c3)cc2)cc1OC	-2.1	6.6	10.0	-2.8	55.1*	25.7	98.0*	90.8*
CC(=O)CC[C@H]1CC[C@]2(CCCN(C(=O)c3ccc4ccccc4n3)C2)O1	0.2	.	.	1.0	.	.	.	.
C[C@H](CO)N1C[C@H](C)[C@@H](CN(C)Cc2ccc(Cl)c(Cl)c2)Oc2c(NC(=O)Cc3ccccc3)cccc2C1=O	0.3	5.6	.	-2.2	26.3*	12.1	4.7	-0.1
SMILES	UHRF1 binding	Rin1 Abl inh	Arr AP2 block	MBD2 DNA inh	ABHD5 PLIN5 PPI	Beta2AR agonist	ABHD5-PLIN5 conf	HNF4 counter
CCCC1CCC2(CC1)CCC2OC(=O)Nc1cccc(C(F)(F)F)c1 (stereo not drawn)	3.2	.	.	-1.1	.	.	.	.
Cc1ccc(-c2cc(C(=O)N/N=C/C(Br)=C/c3ccccc3)n[nH]2)o1	0.0	1.4	4.5	-6.1	26.5*	-5.8	13.8	39.1*
COc1ccc(-c2n[nH]c(C)c2-c2cscn2)c(O)c1	-0.4	-0.3	-0.8	1.7	-6.4	-3.2	.	.
CN(C)c1ccc(/C=C2\CCC/C(=C\c3ccccc3)C2=O)cc1	-3.4	-0.6	7.3	-2.3	5.4	-9.5	.	.
CN(C)CCOc1ccc(-c2c(-c3ccccc3)sc3ccccc23)cc1	-3.7	-1.0	32.6	-0.7	29.1*	10.4	17.5	-4.0
CCCN(CC1CC1)C(=S)NC(=O)c1cc(Br)ccc1Cl	-5.7	4.9	30.9	-6.9	24.3*	14.3	2.2	-7.4
COc1ccc(/C=C/C(=O)NCc2ccc3c(c2)OCO3)cc1OC	-0.8	-0.5	31.7	-0.6	96.2*	0.5	4.6	1.2
O=C(Cc1cccs1)N(Cc1cccs1)C1(C(=O)NC2CCCCC2)CCCCC1	-3.1	1.7	-7.2	3.4	-0.6	4.6	.	.
CC1CCN(C(=O)c2ccc(S(=O)(=O)N3CCOCC3)cc2)CC1	3.2	-2.4	-10.0	0.7	-4.0	5.6	.	.
CCCCNC(=O)C1(C(=O)c2ccc(OC)cc2)CC(c2ccccc2C(F)(F)F)=NO1 (stereo not drawn)	0.4	.	.	3.4	.	.	.	.
O=C(NCC(c1cccs1)N1CCOCC1)c1ccccc1NS(=O)(=O)c1cccc([N+](=O)[O-])c1 (stereo not drawn)	-0.2	1.9	0.0	5.5	-4.4	1.3	.	.
COc1ccc(NC(=S)N2CCN(Cc3ccco3)CC2)c(OC)c1	2.1	0.4	-7.7	3.8	23.5*	3.0	3.4	13.6*
CN(C)CCOc1ccc(/C(=C(/CCCl)c2ccccc2)c2ccccc2)cc1	-1.3	1.4	3.8	-5.5	45.6*	36.0	74.7*	35.3*
COc1ccc(C(CCN2CCOCC2)c2c(OC)cc(OC)c3c(-c4ccccc4)cc(=O)oc23)cc1 (stereo not drawn)	0.9	-3.2	2.4	-2.4	24.8*	8.2	10.9	8.2
Clc1nssc1=Nc1nncs1	15.7	4.5	-16.4	10.9	72.5*	1.4	64.4*	100.8*
O=C(NCCN1CCC(n2c(=O)[nH]c3ccccc32)CC1)c1ccc(F)c(F)c1	-2.3	.	.	-2.3	3.5	.	.	.
